# An excerpt weighted towards active compounds, which were near 7.6% of everything screened.
# HEK293 NFkB inh – lowers PMA/ionomycin-induced NF-kB signal in HEK293 cells; AID 465; inhibition, % at 3 µM; 0.21% of 62,000 active; HEK-293 NF-kB luciferase reporter, luminescence;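 active means inhibition above the mean of all tested compounds plus 3 SD, cut at about 40% in these data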;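 further: 0% = stimulated DMSO wells and 100% = 10 µM reference inhibitor 5653914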
#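 System – HEK-293 cells with stable firefly luciferase reporter driven by four HIV NF-kB elements · Doses – one dose, 3 µM · Schedule – 1 h compound pre-incubation, 16 h PMA/ionomycin at 37 °C · Technique – luminescence from luciferase substrate reagent · Measure – percent inhibition normalized per plate to DMSO and reference-inhibitor controls · Replicates – tested once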
# Jurkat viability – cytotoxic compounds reducing Jurkat cell viability | Jurkat E6.1 viability, ATP luminescence, 48 h | inhibition, % at 4 µM | 1.2% of 56,000 active | AID 463;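 active means inhibition above the mean inhibition of all tested compounds plus 3 SD, cut at about 28% in these data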
# M1 antag – blocks the rat M1 muscarinic receptor response to acetylcholine; P08482; CHO-M1 cells, Fluo-4 calcium, ACh EC80 antagonist mode; active compounds read low; B-score at 10 µM; 3.4% of 64,000 active;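 active means calcium fluorescence response, raw or row-and-column corrected B-score, differing from the plate sample mean either way at a set confidence level, mostly lower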
# DAT uptake mod – human DAT dopamine uptake with cocaine, either direction; B-score at 10 µM; 1.3% of 110,000 active; LLC-PK1 hDAT cells, [14C]-dopamine uptake with cocaine IC80; actives deviate in either direction; AID 449768;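 active means Z score or B-score, a plate-position-corrected score, falls beyond the plate's 99.7% confidence bounds, in either direction; inactive means both scores lie inside the 99.7% bounds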;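 further: scored against the spread of the other compound wells on the same plate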
# M1 agonist – agonists of M1 muscarinic receptor | CHO-M1 cells, Fluo-4 calcium fluorescence, agonist mode; active compounds read high | B-score at 10 µM | 3% of 64,000 active | AID 626;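 active means fluorescence rise, raw or as B-score row- and column-corrected plate score, outside the 99.7% band of its plate's samples, either direction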
# D1 mod – D1 dopamine receptor (human) allosteric modulation. HEK293 D1, CRE-luciferase, dopamine EC30 potentiation; actives deviate in either direction. B-score at 10 µM. 5.9% of 58,000 active. AID 641;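 active means luminescence count or its row- and column-corrected plate score outside the 99.7% band of the plate's sample wells, on either side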
# M1 ag confirm – rat M1 muscarinic agonism, confirmation; shares compounds with M1 agonist; CHO-M1 cells, Fluo-4 calcium fluorescence, agonist mode; actives lie on both sides; fluorescence change (max-min) at 10 µM; 19% of 1,700 active;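 active means fluorescence change differs from the solvent-only DMSO control mean at a set confidence level in both duplicate runs; inconclusive means differs from solvent-only control mean in just one of two runs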;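 further: an EC20 dose of acetylcholine follows compound addition during the same imaging run; raw fluorescence intensity difference in instrument units with no normalization to controls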
# M4 agonist ctr – counter-screen for M1 agonists: activity at rat M4 receptor | AID 1741 | fluorescence change (max-min) at 10 µM | 9% of 1,700 active | CHO M4/Gqi5 cells, Fluo-4 calcium fluorescence, agonist mode; actives lie on both sides | shares compounds with M1 agonist;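 active means fluorescence change differing from the plate's solvent-only control wells at 99.7% confidence in both duplicates, whether higher or lower; inconclusive means differs from solvent controls in only one of two duplicates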
# Target sequence (P08485 whole entry, looked up): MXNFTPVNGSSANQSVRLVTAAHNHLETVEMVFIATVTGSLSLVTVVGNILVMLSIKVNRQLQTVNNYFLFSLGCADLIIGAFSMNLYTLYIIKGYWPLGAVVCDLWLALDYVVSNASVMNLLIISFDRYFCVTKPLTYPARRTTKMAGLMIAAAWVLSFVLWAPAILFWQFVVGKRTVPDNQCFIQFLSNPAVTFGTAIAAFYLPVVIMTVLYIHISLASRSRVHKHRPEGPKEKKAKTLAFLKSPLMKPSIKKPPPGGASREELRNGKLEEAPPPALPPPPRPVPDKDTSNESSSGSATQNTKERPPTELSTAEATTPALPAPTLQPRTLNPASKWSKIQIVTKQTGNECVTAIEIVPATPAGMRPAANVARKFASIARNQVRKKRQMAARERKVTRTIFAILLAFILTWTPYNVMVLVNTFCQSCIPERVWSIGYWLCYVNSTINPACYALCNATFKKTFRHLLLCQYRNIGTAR
# Numbers without * were called inactive; ? = inconclusive; / = not tested or not shown.
SMILES,HEK293 NFkB inh,Jurkat viability,M1 antag,DAT uptake mod,M1 agonist,D1 mod,M1 ag confirm,M4 agonist ctr
Cc1c(C(=O)OCCOC(C)C)[nH]c2c1C(=O)CC(c1ccco1)C2 (stereo not drawn),48*,100*,-2*,0.0078,6.7*,0.46,?,-80*
Cc1nnc(C)c2c(C)n(-c3ccc(Br)cc3)c(C)c12,2,9,0.34,-0.52,0.17,-0.16,/,/
Cc1ccc(C(=O)NCc2ccccn2)c(Cl)c1,/,/,/,-0.73,/,/,/,/
CCn1c(=N)n(CC(O)c2ccccc2)c2ccccc21 (stereo not drawn),/,/,/,-0.63,/,/,/,/
c1ccc2c(c1)nc(N1CCOCC1)c1nnnn12,-3,0,0.33,0.038,6.4*,/,33,20
COc1cc(NC(=O)c2cc3c(C)nc4ccccc4c3o2)cc(OC)c1OC,17,5,-0.94,0.31,3.5*,-4.6*,-14,-11
O=C(c1cccc(Cl)c1)N1CCN(C(=O)c2ccco2)CC1,14,6,0.08,0.97,-0.063,-0.27,/,/
O=C(c1ccc(Br)o1)N1CCN(Cc2ccc3c(c2)OCO3)CC1,16,4,0.62,0.52,-2,-1.6,/,/
O=C(NCCN1CCN(c2ccccc2F)CC1)c1cccn2c(=O)c3ccccc3nc12,21,4,-1.2,-0.14,6.7*,/,29,12
C=CCn1c(=O)/c(=C/c2ccc(Cl)cc2)s/c1=C(/C#N)c1nnc2n1CCCCC2,-4,-3,-0.29,0.033,4.3*,-1.5,?,?
c1ccc(-n2ncc3c(NCCCN4CCOCC4)ncnc32)cc1,-12,0,0.1,0.44,0.45,-1.3,/,/
CCCNC(=O)NC(C)C12CC3CC(CC(C3)C1)C2 (stereo not drawn),/,/,/,-0.4,/,/,/,/
O=C1CC(c2ccccc2)c2ccc(O)cc2O1 (stereo not drawn),/,/,/,0.29,/,/,/,/
Cc1ccc(S(=O)(=O)N2CCN(C(=O)CN3CCOCC3)C2c2ccccc2)cc1 (stereo not drawn),12,-2,0.68,-1.9,6.2*,0.43,-12,-29
COC(=O)CNc1c(-c2ccccn2)nc2ccc(Br)cn12,-28,/,0.5,-7.2*,5.1*,-1.7,27,-32
Cc1onc(-c2ccccc2Cl)c1C(=O)Nc1ccc(-c2cn3cccnc3n2)cc1,4,/,0.42,-0.043,4.4*,1.2,-7.3,-9.8
Cc1ccc(C)c(NC(=O)c2ccccn2)c1,6,-2,0.59,-0.038,0.091,-1.1,/,/
CCOC(=O)c1c(C)oc2c1c(C(c1ccncc1)N1CCOCC1)c(O)c1ccccc12 (stereo not drawn),16,-5,0.011,-0.56,3*,0.099,?,-50
CN1C(=O)CSc2ccc(NC(=O)N3CCc4ccccc43)cc21,-56,1,-0.66,1,2.8*,-0.66,-24,-48
Cc1ccc2c(c1)nnn2C1CCN(S(=O)(=O)c2cccc(S(=O)(=O)N(C)C)c2)CC1,8,6,-1.3,1.3,4.9*,-1.4,?,-63
O=C(Nc1ccc(S(=O)(=O)N2CCc3ccccc32)cc1)c1ccc2c(c1)OCO2,13,10,-0.0076,0.88,-0.025,0.22,/,/
O=c1c(-c2nc3ccccc3o2)c2oc3ccccc3n2c2ccccc12,23,7,-4.7*,0.12,12*,-0.019,?,-70
COC(=O)c1c(NC(=O)CN2CCN(c3ccccc3OC)CC2)c2c(C)cccc2n1C,1,-5,-0.093,-1.1,3,-0.6,/,/
CCS(=O)(=O)NCC(c1cccnc1)N1CCN(c2ccc(F)cc2)CC1 (stereo not drawn),2,-9,-0.55,-0.7,5.1*,-0.035,-11,-28
CCCNC(=O)c1onc(CSc2ccc(Cl)cc2)c1C(=O)NCCC(C)C,/,/,/,0.025,/,/,/,/
SMILES,HEK293 NFkB inh,Jurkat viability,M1 antag,DAT uptake mod,M1 agonist,D1 mod,M1 ag confirm,M4 agonist ctr
Cc1ccc(Nc2cc(C)nn2-c2nc(C)cc(C)n2)cc1,12,10,-0.029,-0.42,0.19,-0.55,/,/
Cc1nc2ccccc2c(=O)n1NCc1cc(Br)cs1,11,-1,-0.19,-0.35,4.4*,/,-5.2,-13
O=S(=O)(c1ccc(OCC(O)CN2CCN(c3ccccc3)CC2)cc1)N1CCOCC1 (stereo not drawn),13,4,-0.55,0.95,-0.3,-0.12,/,/
Cc1sc2nc3ccc(N4CCCC4)nn3c(=O)c2c1C,9,15,-0.56,1.3,6.6*,/,-8.3,-46
CCOC(=O)c1sc(N)c(C#N)c1CSc1nnc(C2CC2)n1N,/,/,/,0.037,/,/,/,/
Cc1ccc(OCC(=O)N/N=C/c2cn[nH]c2-c2ccc(Cl)c(Cl)c2)cc1,/,/,/,0.26,/,/,/,/
Cc1cccc(N2C(=O)CC(N3CCC(c4nc5ccccc5[nH]4)CC3)C2=O)c1 (stereo not drawn),/,/,/,0.021,/,/,/,/
O=C(NCCC1=CCCCC1)C1CCN(c2nnc(-n3cccc3)s2)CC1,19,-5,0.12,0.9,0.62,-0.33,/,/
O=C(O)Cn1cnc2ccccc2c1=O,/,/,/,1.5,/,/,/,/
O=C(NCCc1c[nH]c2ccccc12)C1CCC(Cn2c(=S)[nH]c3ccccc3c2=O)CC1 (stereo not drawn),/,/,/,1,/,/,/,/
CCC(NC(=O)C1CCC1)c1ccccc1 (stereo not drawn),/,/,/,-0.38,/,/,/,/
Cc1cc(=O)oc2ccc(OCC(=O)N(Cc3ccc(F)cc3)Cc3ccco3)cc12,4,5,-2.4*,1.2,6.4*,-0.94,?,-37
O=C(NCc1ccccc1)N(Cc1nc2ccccc2c(=O)[nH]1)C1CCCC1,22,6,-0.3,1.8,4.2*,/,-12,-17
Cc1c(C(=O)NCCc2ccccc2)oc2ccc(S(=O)(=O)N3CCOCC3)cc12,25,/,-1.7,-0.68,2.3*,/,-31*,?
CCOC(=O)N1CCN(c2cc(NCCC(=O)O)c3c4c(onc24)-c2ccccc2C3=O)CC1,29,6,0.7,-0.01,14*,1.7,-7.4,-21
COc1ccc(NC(=O)c2cc(-c3cccnc3)nc3ccc(C)cc23)cc1OC,/,/,/,-0.59,/,/,/,/
CS(=O)(=O)N1CCc2cc(S(=O)(=O)Nc3ccc4c(c3)OCCO4)ccc21,26,28*,-1.1,-1.3,1.8*,-1.2,8.9,-23
Cc1oc(-c2ccc(Cl)cc2)nc1CN1CCC(C(=O)N2CCc3ccccc3C2)CC1,15,7,-3.7*,2.6*,5.7*,-0.63,?,-72
CC1(C)CC(=O)c2c(nc3ccccc3c2N)C1,26,3,-0.23,0.27,-0.23,0.065,/,/
Cn1c(N2CCN(c3ccccn3)CC2)nc2c1c(=O)n(Cc1ccccc1Cl)c(=O)n2C,/,/,0.85,0.0011,-0.04,/,/,/
COc1cc(C(=O)Nc2nccs2)c(Br)c(OC)c1OC,17,7,-0.65,-0.81,2.9*,-1.2,-11,-41
